Laboratory results reported in ChEMBL document CHEMBL4152211, “Discovery of novel Methylsulfonyl phenyl derivatives as potent human Cyclooxygenase-2 inhibitors with effective anticonvulsant action: Design, synthesis, in-silico, in-vitro and in-vivo evaluation” (Eur J Med Chem, 2018).
The source made the active and inactive calls. No cut-off for these calls is given here.

Tests used:
Mus musculus [1] = experiment: Anticonvulsant activity in Swiss albino mouse assessed as protection against subcutaneous pentylenetetrazole-induced seizures at 300 mg/kg, ip administered 4 hrs prior to PTZ challenge and measured after 30 mins; type: functional
Method in brief: (§1)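 Male Swiss Albino mice (25–30 g), 6 per group, dosed i.p. with drugs in sterile saline, then challenged with PTZ 85 mg/kg s.c. (CD97), given at 10 ml/kg, 0.5 h or 4 h later. Each animal is observed singly for seizures. Protection is scored as protected/total animals.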

Mus musculus [2] = experiment: Anticonvulsant activity in Swiss albino mouse assessed as protection against subcutaneous pentylenetetrazole-induced seizures at 300 mg/kg, ip administered 0.5 hrs prior to PTZ challenge and measured after 30 mins; type: functional; method in brief: as §1
[3] = target: T1, Prostaglandin G/H synthase 1 (Ovis aries) (UniProt P05979); experiment: Inhibition of ovine COX1 at 10 uM using arachidonic acid as substrate preincubated for 5 mins followed by substrate addition and measured after 2 mins by ADPH probe-based fluorescence assay relative to control
T1 sequence (whole entry): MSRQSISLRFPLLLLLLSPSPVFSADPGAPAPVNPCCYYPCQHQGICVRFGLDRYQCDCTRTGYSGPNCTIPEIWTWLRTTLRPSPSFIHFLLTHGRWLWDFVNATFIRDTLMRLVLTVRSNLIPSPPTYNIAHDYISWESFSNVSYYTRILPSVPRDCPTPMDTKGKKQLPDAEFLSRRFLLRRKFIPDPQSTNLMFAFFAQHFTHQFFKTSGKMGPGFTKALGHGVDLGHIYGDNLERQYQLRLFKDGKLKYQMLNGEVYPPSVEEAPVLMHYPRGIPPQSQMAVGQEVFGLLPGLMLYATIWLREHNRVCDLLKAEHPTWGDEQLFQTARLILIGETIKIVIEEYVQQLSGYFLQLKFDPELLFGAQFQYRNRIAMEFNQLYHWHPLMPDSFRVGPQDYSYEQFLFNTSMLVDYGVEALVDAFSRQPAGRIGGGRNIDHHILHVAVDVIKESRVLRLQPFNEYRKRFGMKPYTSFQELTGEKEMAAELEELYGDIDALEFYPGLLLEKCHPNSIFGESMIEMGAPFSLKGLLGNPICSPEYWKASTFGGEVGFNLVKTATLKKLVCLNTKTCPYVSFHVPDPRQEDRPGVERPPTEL
Method in brief: (§2)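 Kit assay in 100 mM Tris-HCl pH 8.0. Enzyme, heme and inhibitor (DMSO stocks) are incubated 5 min at room temperature. ADPH is added, then arachidonic acid starts the reaction. After 2 min, fluorescence is read at ex 535/em 590 nm. Percent inhibition is taken versus the 100% activity well, background wells included. IC50 is derived from percentage inhibition, mean of three independent experiments.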

[4] = target: T2, Prostaglandin G/H synthase 2 (Homo sapiens, UniProt P35354); experiment: Inhibition of human recombinant COX2 using arachidonic acid as substrate preincubated for 5 mins followed by substrate addition and measured after 2 mins by ADPH probe-based fluorescence assay; method in brief: as §2
T2 sequence (P35354 whole entry): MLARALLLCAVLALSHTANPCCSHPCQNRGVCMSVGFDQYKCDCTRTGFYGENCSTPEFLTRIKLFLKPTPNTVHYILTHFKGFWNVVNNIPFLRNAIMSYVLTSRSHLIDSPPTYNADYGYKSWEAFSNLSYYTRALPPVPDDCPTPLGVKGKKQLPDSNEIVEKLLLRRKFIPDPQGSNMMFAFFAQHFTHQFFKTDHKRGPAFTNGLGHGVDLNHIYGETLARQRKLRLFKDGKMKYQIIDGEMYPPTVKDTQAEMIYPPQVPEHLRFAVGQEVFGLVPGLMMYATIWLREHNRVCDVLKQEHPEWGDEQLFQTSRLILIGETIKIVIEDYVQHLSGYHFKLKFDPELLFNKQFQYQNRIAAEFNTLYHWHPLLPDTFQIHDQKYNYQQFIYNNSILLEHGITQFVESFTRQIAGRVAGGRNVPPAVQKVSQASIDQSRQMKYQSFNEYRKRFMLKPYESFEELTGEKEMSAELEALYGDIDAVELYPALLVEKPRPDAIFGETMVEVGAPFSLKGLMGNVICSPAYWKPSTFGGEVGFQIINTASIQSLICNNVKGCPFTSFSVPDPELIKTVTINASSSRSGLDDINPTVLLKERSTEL

[5] = target: T3, Prostaglandin G/H synthase 2 (Homo sapiens) (UniProt P35354); experiment: Inhibition of human recombinant COX2 at 10 uM using arachidonic acid as substrate preincubated for 5 mins followed by substrate addition and measured after 2 mins by ADPH probe-based fluorescence assay relative to control; method in brief: as §2
T3 sequence (whole entry): T2 sequence (P35354 whole entry)

Mus musculus [6] = experiment: Anticonvulsant activity in Swiss albino mouse assessed as protection against subcutaneous pentylenetetrazole-induced seizures at 100 mg/kg, ip administered 4 hrs prior to PTZ challenge and measured after 30 mins; type: functional; method in brief: as §1
Mus musculus [7] = experiment: Anticonvulsant activity in Swiss albino mouse assessed as protection against subcutaneous pentylenetetrazole-induced seizures at 100 mg/kg, ip administered 0.5 hrs prior to PTZ challenge and measured after 30 mins; type: functional; method in brief: as §1
Mus musculus [8] = experiment: Anticonvulsant activity in Swiss albino mouse assessed as protection against subcutaneous pentylenetetrazole-induced seizures at 30 mg/kg, ip administered 4 hrs prior to PTZ challenge and measured after 30 mins; type: functional; method in brief: as §1
Mus musculus [9] = experiment: Anticonvulsant activity in Swiss albino mouse assessed as protection against subcutaneous pentylenetetrazole-induced seizures at 30 mg/kg, ip administered 0.5 hrs prior to PTZ challenge and measured after 30 mins; type: functional; method in brief: as §1
Mus musculus [10] = experiment: Anticonvulsant activity in Swiss albino mouse assessed as protection against subcutaneous pentylenetetrazole-induced seizures at 10 mg/kg, ip administered 4 hrs prior to PTZ challenge and measured after 30 mins; type: functional; method in brief: as §1
Mus musculus [11] = experiment: Anticonvulsant activity in Swiss albino mouse assessed as protection against subcutaneous pentylenetetrazole-induced seizures at 10 mg/kg, ip administered 0.5 hrs prior to PTZ challenge and measured after 30 mins; type: functional; method in brief: as §1
Mus musculus [12] = experiment: Anticonvulsant activity in Swiss albino mouse assessed as protection against subcutaneous pentylenetetrazole-induced seizures at 5 mg/kg, ip administered 0.5 hrs prior to PTZ challenge and measured after 30 mins; type: functional; method in brief: as §1
Mus musculus [13] = experiment: Anticonvulsant activity in Swiss albino mouse assessed as protection against subcutaneous pentylenetetrazole-induced seizures at 1 mg/kg, ip administered 0.5 hrs prior to PTZ challenge and measured after 30 mins; type: functional; method in brief: as §1
Mus musculus [14] = experiment: Anticonvulsant activity in Swiss albino mouse assessed as protection against subcutaneous pentylenetetrazole-induced seizures at 1 mg/kg, ip administered 4 hrs prior to PTZ challenge and measured after 30 mins; type: functional; method in brief: as §1
Rattus norvegicus = experiment: Antiepileptic activity in rat model of PTZ-induced epileptiogenesis kindling model assessed as decrease of seizure severity at 5 mg/kg, ip measured up to 28 days; type: functional, organism-based
Method in brief: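 Adult male Wistar rats receive PTZ 40 mg/kg i.p. on alternate days for 28 days plus daily i.p. treatment. After each PTZ injection, rats are observed singly for 45 min and scored on the revised Racine scale (stages to 6). Group mean score per week, ±S.D. Statistics are repeated-measures ANOVA with Tukey's test.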

Mus musculus [15] = experiment: Anticonvulsant activity in Swiss albino mouse assessed as protection against subcutaneous pentylenetetrazole-induced seizures at 5 mg/kg, ip administered 4 hrs prior to PTZ challenge and measured after 30 mins; type: functional; method in brief: as §1

Structure (SMILES) | inhibition [3] | IC50 [4] [µM] | inhibition [5] [%] | other results
CCCC(CCC)C(=O)[O-].[Na+] [VALPROATE SODIUM] | – | – | – | Activity (Mus musculus [1]): 50%; Activity (Mus musculus [2]): 100%
CS(=O)(=O)c1ccc(NC(=O)NNC(=S)Nc2ccccc2)cc1 | inactive | 12.8 | 50 | –
CS(=O)(=O)c1ccc(NC(=O)NNC(=S)Nc2c(F)cccc2F)cc1 | inactive | 6.42 | 62 | –
CS(=O)(=O)c1ccc(NC(=O)NNC(=S)Nc2cccc(Cl)c2Cl)cc1 | inactive | – | 46 | –
CS(=O)(=O)c1ccc(NC(=O)NNC(=S)Nc2ccc(Cl)cc2)cc1 | inactive | 5.32 | 70 | –
CS(=O)(=O)c1ccc(NC(=O)NNC(=S)NCc2ccccc2)cc1 | inactive | – | 21 | –
Cc1cccc(C)c1NC(=S)NNC(=O)Nc1ccc(S(C)(=O)=O)cc1 | inactive | 3.14 | 64 | Activity (Mus musculus [1]): 50%; Activity (Mus musculus [6]): 33%; Activity (Mus musculus [2]): 33%; Activity (Mus musculus [7]): 33%; Activity (Mus musculus [8]): 17%; Activity (Mus musculus [9]): 17%
Cc1ccc(-c2ncc(Cl)cc2-c2ccc(S(C)(=O)=O)cc2)cn1 [ETORICOXIB] | – | – | – | Activity (Mus musculus [10]): 50%; Activity (Mus musculus [11]): 50%; Activity (Mus musculus [12]): 67%; Activity (Mus musculus [13]): 50%; Activity (Mus musculus [14]): 50%; Activity (Rattus norvegicus): Active; Activity (Mus musculus [15]): 67%
CS(=O)(=O)c1ccc(NC(=O)NNC(=S)Nc2ccc(F)cc2)cc1 | inactive | 12.5 | 54 | –
COc1ccc(NC(=S)NNC(=O)Nc2ccc(S(C)(=O)=O)cc2)cc1 | inactive | 7.15 | 62 | –
CS(=O)(=O)c1ccc(NC(=O)NNC(=S)NCCc2ccccc2)cc1 | inactive | – | 22 | –
CCNC(=S)NNC(=O)Nc1ccc(S(C)(=O)=O)cc1 | inactive | – | 32 | –
